Experimental data taken from ChEMBL document CHEMBL1124929, “Indolo[2,1-a]isoquinolines. Syntheses, steroid hormone receptor binding affinities, and cytostatic activity” (1990).

How the values were obtained:
MCF7 [1] = assay: Effect on hormone-dependent MCF-7 human breast cancer cell proliferation at 1x10E-5 M; type: functional
Method in brief: (§1)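 Cells were plated at about 2 × 10⁴ per well in six-well dishes. MCF-7 cells were grown in modified improved MEM with 5% NCS, switched to charcoal-treated NCS two weeks before the test, and exposed for 5 days with a re-dose on day 4. MDA-MB 231 cells were grown in McCoy 5a with 10% NCS and exposed for 2 days. Compounds were given 1 day after plating in 0.1% DMSO, with DMSO-matched controls. Read-out was cell number as % T/C, mean of three experiments with six dishes.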

MDA-MB-231 [2] = assay: Effect on [3H]thymidine incorporation into MDA-MB 231 human breast cancer cells at 1x10E-5 M; type: functional
Method in brief: (§2)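 Cells were seeded at ~2 × 10⁴ per well, treated from the next day in 0.1% DMSO, with DMSO controls. MCF-7 cells were held in charcoal-stripped NCS for 2 weeks, treated for 5 days and re-dosed on day 4. MDA-MB 231 cells were grown in McCoy 5a/10% NCS and treated for 2 days. At the end, 1 µCi [³H]thymidine per well was added for 2 h. Result is % T/C, mean of three experiments × six dishes.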

MDA-MB-231 [3] = assay: Effect on [3H]-thymidine incorporation into MDA-MB 231 human breast cancer cells at 1x10E-6M; type: functional; method in brief: as §2
MCF7 [4] = assay: Effect on [3H]thymidine incorporation into MCF-7 human breast cancer cells at 5x10E-6M; type: functional; method in brief: as §2
[5] = biological target: T1, Estrogen receptor (Mus musculus) (UniProt O08537+P19785); assay: (§3) Estrogenic activity in uterotrophic assay in immature mice at 40.0 ug subcutaneous dose; type: functional
Method in brief: (§4)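 Immature female NMRI mice, 20 days old, in groups of 6-10, were dosed sc once daily for three consecutive days. Compounds were given in PEG/0.9% saline 1:1; vehicle controls were included. Animals were killed 24 h after the last dose. Uteri were fixed in Bouin solution and the effect was taken as uterine dry weight (mg)/body weight (g) ×100, given as mean ± SD.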

[6] = biological target: T1, Estrogen receptor (Mus musculus); assay: Inhibition of 0.4 ug estrone-stimulated uterine growth in mice at 40.0 ug subcutaneous dose; type: functional
Method in brief: (§5)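 Immature 20-day-old female NMRI mice received sc injections on three consecutive days. Each injection held 0.4 µg estrone plus the compound in PEG/saline 1:1. […] Significance was tested by Mann-Whitney U test.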

[7] = biological target: T1, Estrogen receptor (Mus musculus); assay: (§6) Estrogenic activity in uterotrophic assay in immature mice at 2 ug subcutaneous dose; type: functional; method in brief: as §4
MDA-MB-231 [8] = assay: Cytostatic effect on hormone-independent MDA-MB 231 human breast cancer cell proliferation at 1x10E-6M; type: functional; method in brief: as §1
[9] = biological target: T1, Estrogen receptor (Mus musculus); assay: Inhibition of 0.4 ug estrone-stimulated uterine growth in mice at 2 ug subcutaneous dose; type: functional; method in brief: as §5
MDA-MB-231 [10] = assay: Cytostatic effect on hormone-independent MDA-MB 231 human breast cancer cell proliferation at5x10E-6M; type: functional; method in brief: as §1
MDA-MB-231 [11] = assay: Cytostatic effect on hormone-independent MDA-MB 231 human breast cancer cell proliferation at 1x10E-5 M; type: functional; method in brief: as §1
MCF7 [12] = assay: Effect on hormone-dependent MCF-7 human breast cancer cell proliferation at 5x10E-6M; type: functional; method in brief: as §1
MDA-MB-231 [13] = assay: Effect on [3H]thymidine incorporation into MDA-MB 231 human breast cancer cells at 5x10E-6M; type: functional; method in brief: as §2
[14] = biological target: T1, Estrogen receptor (Mus musculus); assay: as §3; type: functional; method in brief: as §4; remark: listed apart in the source
Bos taurus = organism: Bos taurus; assay: Relative binding affinity(RBA) as ratio of progesterone and compound required to displace [3H]-org 2058 binding to Progesterone receptor by 50%
Method in brief: (§7)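 Receptor source was calf uterine cytosol (105000g supernatant, 3 mg/mL protein in assay). Buffers were Tris/EDTA pH 7.4, with NaN₃ for ER, molybdate/glycerol for AR, and sucrose for PR. Tracers were 1 nM [³H]estradiol, [³H]mibolerone or [³H]Org 2058. Incubation was at 0–4 °C for 16 h (ER) or 2 h (AR, PR), with 4–6 competitor concentrations. Nonspecific binding used 2 µM of the unlabeled hormone. Separation was by dextran-coated charcoal. RBA is the ratio of IC50 values for hormone and compound ×100, mean of two triplicate experiments.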

[15] = biological target: T2, Androgen Receptor (Bos taurus) (UniProt Q5EM59); assay: Relative binding affinity(RBA) for 50% displacement of [3H]mibolerone from Androgen receptor compared to testorone; method in brief: as §7
T2 sequence (whole entry): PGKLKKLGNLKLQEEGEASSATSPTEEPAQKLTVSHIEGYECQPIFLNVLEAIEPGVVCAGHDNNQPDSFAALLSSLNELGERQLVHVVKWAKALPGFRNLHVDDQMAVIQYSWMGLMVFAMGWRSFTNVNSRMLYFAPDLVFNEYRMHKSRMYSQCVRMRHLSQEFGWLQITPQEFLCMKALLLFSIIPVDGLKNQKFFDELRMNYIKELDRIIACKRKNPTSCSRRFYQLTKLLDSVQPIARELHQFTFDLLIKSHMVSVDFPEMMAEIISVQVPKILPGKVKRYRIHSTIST

[16] = biological target: Estrogen receptor (Bos taurus) (UniProt Q9XSB5+P49884); assay: Relative binding affinity(RBA) for 50% displacement of [3H]-estradiol from Estrogen receptor compared to 17-beta-estradiol; type: protein assay; method in brief: as §7
[17] = biological target: T1, Estrogen receptor (Mus musculus); assay: Estrogenic activity in uterotrophic assay in immature mice at 125 ug subcutaneous dose; type: functional; method in brief: as §4
MCF7 [18] = assay: Effect on [3H]thymidine incorporation into MCF-7 human breast cancer cells at 1x10E-6M; type: functional; method in brief: as §2
MCF7 [19] = assay: Effect on [3H]thymidine incorporation into MCF-7 human breast cancer cells at 1x10E-5 M; type: functional; method in brief: as §2
MCF7 [20] = assay: Effect on hormone-dependent MCF-7 human breast cancer cell proliferation at 1x10E-6M; type: functional; method in brief: as §1
[21] = biological target: T1, Estrogen receptor (Mus musculus); assay: (§8) Estrogenic activity in uterotrophic assay in immature mice at 50.0 ug subcutaneous dose; type: functional; method in brief: as §4
[22] = biological target: T1, Estrogen receptor (Mus musculus); assay: (§9) Estrogenic activity in uterotrophic assay in immature mice at 250 ug subcutaneous dose; type: functional; method in brief: as §4
[23] = biological target: T1, Estrogen receptor (Mus musculus); assay: (§10) Estrogenic activity in uterotrophic assay in immature mice at 10.0 ug subcutaneous dose; type: functional; method in brief: as §4
[24] = biological target: T1, Estrogen receptor (Mus musculus); assay: Inhibition of 0.4 ug estrone-stimulated uterine growth in mice at 50.0 ug subcutaneous dose; type: functional; method in brief: as §5
[25] = biological target: T1, Estrogen receptor (Mus musculus); assay: as §9; type: functional; method in brief: as §4; remark: listed apart in the source
[26] = biological target: T1, Estrogen receptor (Mus musculus); assay: Inhibition of 0.4 ug estrone-stimulated uterine growth in mice at 10.0 ug subcutaneous dose; type: functional; method in brief: as §5
[27] = biological target: T1, Estrogen receptor (Mus musculus); assay: as §10; type: functional; method in brief: as §4; remark: listed apart in the source
[28] = biological target: T3, Androgen receptor (Mus musculus) (UniProt P19091); assay: Relative effect on seminal vesicle weight in adult and castrated mice supplemented with 0.3 mg TP at 1000 ug dose; type: functional, tissue-based
T3 sequence (whole entry): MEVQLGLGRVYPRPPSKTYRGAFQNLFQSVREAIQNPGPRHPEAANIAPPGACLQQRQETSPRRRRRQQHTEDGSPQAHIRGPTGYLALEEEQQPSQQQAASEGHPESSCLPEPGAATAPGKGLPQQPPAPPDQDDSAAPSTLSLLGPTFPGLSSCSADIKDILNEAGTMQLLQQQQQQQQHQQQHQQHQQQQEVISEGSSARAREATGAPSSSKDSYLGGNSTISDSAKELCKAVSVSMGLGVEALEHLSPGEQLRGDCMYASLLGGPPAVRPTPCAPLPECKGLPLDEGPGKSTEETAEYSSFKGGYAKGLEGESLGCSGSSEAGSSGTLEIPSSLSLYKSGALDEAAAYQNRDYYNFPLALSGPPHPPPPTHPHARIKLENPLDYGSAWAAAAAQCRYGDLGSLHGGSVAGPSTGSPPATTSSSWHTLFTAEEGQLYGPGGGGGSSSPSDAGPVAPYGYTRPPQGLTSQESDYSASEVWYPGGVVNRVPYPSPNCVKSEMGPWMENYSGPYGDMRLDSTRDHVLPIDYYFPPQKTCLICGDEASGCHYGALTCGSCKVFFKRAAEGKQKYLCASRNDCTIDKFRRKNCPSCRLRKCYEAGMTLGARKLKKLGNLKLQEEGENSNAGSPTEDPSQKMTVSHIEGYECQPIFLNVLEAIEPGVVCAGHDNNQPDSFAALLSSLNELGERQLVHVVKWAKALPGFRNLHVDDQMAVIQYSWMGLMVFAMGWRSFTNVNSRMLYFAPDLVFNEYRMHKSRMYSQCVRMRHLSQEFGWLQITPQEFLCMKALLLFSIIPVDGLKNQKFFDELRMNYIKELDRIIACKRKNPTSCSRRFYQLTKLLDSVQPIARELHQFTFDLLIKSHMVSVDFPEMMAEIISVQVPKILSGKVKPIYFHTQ
Method in brief: (§11)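 Adult male mice, 23–25 g, six per group, were used intact or castrated via the scrotal route under ether 5 days before the test. Castrates received 0.3 mg testosterone propionate daily. Compounds were injected daily in olive oil for nine days. Seminal vesicles were taken 24 h later, fixed in Bouin solution, dried overnight at 100 °C and weighed. Result is organ mg/body g ×100; % inhibition = [1 − treated/control] × 100.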

[29] = biological target: T1, Estrogen receptor (Mus musculus); assay: as §8; type: functional; method in brief: as §4; remark: listed apart in the source
[30] = biological target: T3, Androgen receptor (Mus musculus); assay: Inhibition of seminal vesicle weight in intact mice at 100 ug
[31] = biological target: T1, Estrogen receptor (Mus musculus); assay: Inhibition of 0.4 ug estrone-stimulated uterine growth in mice at 250 ug subcutaneous dose; type: functional; method in brief: as §5
[32] = biological target: T3, Androgen receptor (Mus musculus); assay: Relative effect on seminal vesicle weight in adult and castrated mice at 1000 ug dose; type: functional, tissue-based; method in brief: as §11
[33] = biological target: T3, Androgen receptor (Mus musculus); assay: Inhibition of testosterone-stimulated seminal vesicle growth in castrated mice supplemented with 0.3 mg of TP at 1000.0 ug; type: functional; method in brief: as §11
[34] = biological target: T1, Estrogen receptor (Mus musculus); assay: as §6; type: functional; method in brief: as §4; remark: listed apart in the source
[35] = biological target: T3, Androgen receptor (Mus musculus); assay: Relative effect on seminal vesicle weight in adult and castrated mice at 100 ug dose; type: functional, tissue-based; method in brief: as §11

T1 sequence (O08537 whole entry, looked up): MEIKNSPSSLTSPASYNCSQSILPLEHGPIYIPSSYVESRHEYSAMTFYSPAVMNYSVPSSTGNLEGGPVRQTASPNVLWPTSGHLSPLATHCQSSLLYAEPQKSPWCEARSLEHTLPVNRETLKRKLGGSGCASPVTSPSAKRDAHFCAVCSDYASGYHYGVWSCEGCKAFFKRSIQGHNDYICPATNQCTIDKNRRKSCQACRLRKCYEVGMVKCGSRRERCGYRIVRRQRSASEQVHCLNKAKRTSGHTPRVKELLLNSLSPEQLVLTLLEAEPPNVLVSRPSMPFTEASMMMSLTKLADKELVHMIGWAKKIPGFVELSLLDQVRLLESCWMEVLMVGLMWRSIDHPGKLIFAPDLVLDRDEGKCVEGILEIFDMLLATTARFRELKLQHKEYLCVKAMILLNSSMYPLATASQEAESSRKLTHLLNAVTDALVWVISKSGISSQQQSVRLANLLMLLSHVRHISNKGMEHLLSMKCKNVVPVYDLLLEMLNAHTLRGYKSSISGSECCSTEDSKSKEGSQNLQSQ
T1 sequence (P19785 whole entry, looked up): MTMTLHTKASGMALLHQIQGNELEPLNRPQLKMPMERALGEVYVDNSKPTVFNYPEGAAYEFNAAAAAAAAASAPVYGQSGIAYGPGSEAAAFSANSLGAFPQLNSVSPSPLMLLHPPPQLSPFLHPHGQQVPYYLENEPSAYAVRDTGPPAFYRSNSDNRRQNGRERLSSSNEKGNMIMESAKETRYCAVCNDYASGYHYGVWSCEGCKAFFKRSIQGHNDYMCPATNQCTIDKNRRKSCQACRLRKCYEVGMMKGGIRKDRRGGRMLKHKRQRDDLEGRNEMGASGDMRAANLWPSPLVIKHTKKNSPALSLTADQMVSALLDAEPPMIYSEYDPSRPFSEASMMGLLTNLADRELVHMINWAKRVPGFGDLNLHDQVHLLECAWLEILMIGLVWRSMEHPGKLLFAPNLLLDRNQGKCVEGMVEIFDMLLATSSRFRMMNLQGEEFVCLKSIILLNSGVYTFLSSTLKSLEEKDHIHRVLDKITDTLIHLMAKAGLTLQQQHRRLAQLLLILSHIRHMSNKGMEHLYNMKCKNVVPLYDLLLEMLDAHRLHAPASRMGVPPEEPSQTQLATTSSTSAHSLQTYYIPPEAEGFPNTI

| Effect [7] | inhibition [9] [%] | RBA (Bos taurus) | RBA [15] | RBA [16] | Structure (SMILES) | T/C (MCF7 [1]) [%] | T/C (MDA-MB-231 [2]) [%] | T/C (MDA-MB-231 [3]) [%] | T/C (MCF7 [4]) [%] | T/C (MDA-MB-231 [8]) [%] | T/C (MDA-MB-231 [10]) [%] | T/C (MDA-MB-231 [11]) [%] | T/C (MCF7 [12]) [%] | T/C (MDA-MB-231 [13]) [%] | T/C (MCF7 [18]) [%] | T/C (MCF7 [19]) [%] | T/C (MCF7 [20]) [%] | also measured |
| --- | --- | --- | --- | --- | --- | --- | --- | --- | --- | --- | --- | --- | --- | --- | --- | --- | --- | --- |
| 21.2 | 11.7 | 0.04 | < 0.01 | 2.9 | CCC1Cc2cc(OC(C)=O)c(OC(C)=O)cc2-c2cc3cc(OC(C)=O)ccc3n21 (stereo not drawn) | 22 | 38 | 77 | 11 | 100 | 62 | 51 | 39 | 35 | 95 | 3 | 89 | Effect [5]: 42.8; inhibition [6]: 15.7%; Effect [14]: 49.7; Effect [17]: 55.8 |
| 11.5 | 2.8 | 0.05 | 2.5 | 4 | CCC1Cc2cc(OC(C)=O)ccc2-c2cc3ccc(OC(C)=O)cc3n21 (stereo not drawn) | 6 | 8 | 93 | 24 | 98 | 11 | 11 | 39 | 11 | 42 | 2 | 67 | Effect [21]: 18.5; Effect [22]: 40.5; Effect [23]: 44.5; inhibition [24]: 31%; Effect [25]: 48.2; inhibition [26]: 17.4%; Effect [27]: 15.7; Relative seminal vesicle weight [28]: 200; Effect [29]: 18.5; inhibition [30]: 21%; inhibition [31]: 6.8%; Relative seminal vesicle weight [32]: 121; inhibition [33]: 12%; Effect [34]: 49.6; Relative seminal vesicle weight [35]: 156 |
